Sampled rows, rich in hits. Any-hit rate of the full collection: about 2.5%.
GalR3 antag: human GalR3 antagonism | HEK293 GalR3-CNG cAMP membrane potential fluorescence; galR3 body fused to GalR1 C-terminus | O60755 | actives 0.44% (n = 360,000) | inhibition, % at 3 µM;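 active = inhibition above the screen-wide average plus 3 SD, cut at about 13% in these data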;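 note: forskolin and galanin both at EC90 stimulate the cells; cAMP rise reported by CNG channel membrane potential dye signal; 0% = forskolin plus galanin with DMSO and 100% = forskolin alone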
NR2E3 ag-1: agonists of human nuclear receptor NR2E3; Q9Y5X4; GST-NR2E3/biotin-RetCOR TR-FRET, 1536-well; inhibition of corepressor binding, % at 4.78 µM; actives 0.12% (n = 320,000); AID 2300;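 active = percent inhibition above the cutoff of mean plus 3 SD of all tested compounds, set per screening campaign, cut at about 20% in these data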;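 note: 0% = DMSO wells and 100% = biotin wells as full block of FRET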
Target sequence (Q9Y5X4 whole entry, looked up): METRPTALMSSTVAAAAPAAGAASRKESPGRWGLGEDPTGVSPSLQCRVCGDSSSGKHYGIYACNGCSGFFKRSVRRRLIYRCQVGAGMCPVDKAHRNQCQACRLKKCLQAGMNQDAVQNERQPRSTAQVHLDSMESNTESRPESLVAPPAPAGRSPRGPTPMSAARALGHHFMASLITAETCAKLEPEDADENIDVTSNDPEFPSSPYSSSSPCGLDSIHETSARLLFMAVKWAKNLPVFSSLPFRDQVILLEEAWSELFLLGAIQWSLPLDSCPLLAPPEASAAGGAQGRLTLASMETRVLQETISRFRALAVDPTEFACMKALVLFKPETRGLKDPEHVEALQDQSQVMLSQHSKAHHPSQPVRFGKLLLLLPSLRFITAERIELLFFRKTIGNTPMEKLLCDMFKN
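System: GST-tagged NR2E3 plus biotinylated RetCOR corepressor; Amount: 1.35 nM GST-tagged NR2E3 final; Dosing: single nominal compound dose of 4.8 µM; Schedule: 5 h incubation at 4 °C; Technique: TR-FRET with europium anti-GST and streptavidin-D2, 340 nm excitation; Controls: biotin wells as high control, 0.6% DMSO wells as low control.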
MsrA inh: bovine MsrA inhibition. purified bovine MsrA, absorbance read-out. inhibition, % at 15.5 µM. actives 0.75% (n = 360,000). AID 651718; in the data active = inhibition above about 4.5%;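 note: 0% = vehicle wells with enzyme and 100% = reference inhibitor wells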
NadD inh: inhibitors of Staphylococcus aureus NadD | inhibition, % at 20 µM | purified NadD enzyme, colorimetric absorbance read-out | actives 0.78% (n = 360,000) | AID 602399; in the data active = inhibition above about 26%
NR2E3 ag-2: activates human NR2E3 receptor | inhibition of corepressor binding, % at 3.98 µM | CHO-S Gal4-NCOR/VP16-NR2E3 two-hybrid, luciferase | actives 0.35% (n = 360,000) | AID 602229 | Q9Y5X4;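 active = inhibition above the mean of all tested compounds plus 3 SD, cut at about 70% in these data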;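 note: 0% = DMSO with NR2E3 transfected cells and 100% = cells lacking NR2E3 construct; higher means lower luciferase signal from less NR2E3 corepressor binding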
MsrA act: bovine methionine sulfoxide reductase A activation; purified bovine MsrA, absorbance read-out; activation, % at 10.6 µM; actives 0.3% (n = 360,000); AID 602163; in the data active = activation above about 7.5%;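 note: 0% = vehicle and 100% = reference activator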
GalR3 conf: GalR3 (human) antagonism, confirmation. inhibition, % at 3 µM. shares compounds with GalR3 antag. HEK293 GalR3 CNG cAMP biosensor, membrane potential fluorescence; galR3 fused to GalR1 carboxy tail; challenged with forskolin and galanin at EC90. actives 59% (n = 1,600). AID 652245;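 active = inhibition above the primary screen's cutoff, the mean inhibition of all screened compounds plus 3 SD, cut at about 13% in these data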;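 note: 0% = forskolin plus galanin and 100% = forskolin alone with DMSO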
HEK-CNG parental: counter-screen for GalR3 antagonists: nonspecific agonists in parental HEK-CNG cells | shares compounds with GalR3 antag | HEK293-CNG parental cells, cAMP membrane potential fluorescence; normalised: DMSO wells 0%, forskolin wells 100% | activation, % at 3 µM | actives 10% (n = 1,600) | AID 652268; in the data active = activation above about 1.3%
Numbers without * were called inactive; . = no result given.

SMILES	GalR3 antag	NR2E3 ag-1	MsrA inh	NadD inh	NR2E3 ag-2	MsrA act	GalR3 conf	HEK-CNG parental
CCCCCCCn1c2c(c(=N)c3c1CCC3)CCCC2	31*	.	1	19	9	-4	44*	6.0*
COCCCn1c(-c2ccccc2Cl)n[nH]c1=S	.	2	0	-6	-14	-2	5	0
COc1ccc(/C=N/NC(=O)C(=O)N2CCCCCC2)cc1[N+](=O)[O-]	17*	-2	0	0	5	-3	22*	0
OC(c1ccc(Cl)c(Cl)c1)c1ncc(-c2ccc(Cl)cc2)[nH]1 (stereo not given)	-5	.	0	3	43	-2	.	.
COc1ccc(-n2c(SCc3ccc([N+](=O)[O-])cc3)nnc2-c2ccccc2)cc1	57*	2	-1	-18	-4	-2	64*	0
COc1ccc(CCNC(=O)c2cccnc2SC)cc1	13*	0	0	-3	-41	1	27*	0
COc1cccc(-c2cccc(-c3nc(C(=O)NCc4ccc5c(c4)OCO5)cc4c3[C@H](CCO)N(S(=O)C(C)(C)C)C4)c2)c1 (stereo not given in full)	1	.	0	27	-3	1	.	.
COc1ccccc1NC(=O)CCCc1nc(-c2ccc(OC)c(OC)c2)no1	23*	5	1	-14	-2	-3	16*	0
Nc1nc(N)nc(-c2ccc(Oc3ccccc3)cc2)n1	0	5	0	-4	2	-10	.	.
CC1CCCN(S(=O)(=O)c2cc(C(=O)NCCc3ccc(S(N)(=O)=O)cc3)ccc2Cl)C1 (stereo not given)	75*	.	0	-2	7	-8	15*	-1
O=[N+]([O-])c1cc(S(=O)(=O)c2ccc(N3CCCCC3)c([N+](=O)[O-])c2)ccc1N1CCCCC1	27*	-1	0	3	5	-3	0	2.2*
O=C(c1ccc(NC(=S)NCc2ccc(Cl)cc2)cc1)N1CCCCC1	-1	-3	-1	-4	6	7	.	.
CN(C)c1ccc(/C=N/NC(=O)CN(c2ccccc2Cl)S(C)(=O)=O)cc1Br	14*	-1	-1	4	16	-3	18*	1
C[C@@H]1CN([C@H](C)CO)C(=O)CCCn2nncc2CO[C@H]1CN(C)S(=O)(=O)c1ccc2ccccc2c1	-4	.	3	2	2	-5	.	.
CSc1ccc(CN2CCN(C(=O)c3ccc([N+](=O)[O-])cc3)CC2)cc1	102*	0	1	1	-24	0	106*	0
COc1ccc(/C=N/NC(=O)C(C)Sc2ccccn2)cc1[N+](=O)[O-] (stereo not given)	19*	2	1	5	-32	2	3	0
Cc1cc(/C=N/n2c(COc3ccccc3)nc3ccccc3c2=O)c(O)c([N+](=O)[O-])c1	31*	2	1	22	-37	-7	44*	-1
Cn1ncc2c(N3CCC(Cc4ccccc4)CC3)ncnc21	-5	0	-1	0	28	-2	.	.
COc1ccccc1CNc1nc(NCc2cccc(OC)c2OC)c2sccc2n1	-9	.	-1	10	21	-1	.	.
CCOC(=O)N1CCN(C(=O)CSCc2ccc(Br)cc2)CC1	.	-3	1	0	-24	-2	2	0
CCCCCCn1c2c(c(=N)c3c1CCC3)CCC2	35*	0	0	0	11	-4	21*	0
O=C(CN1CCC(c2nc3ccccc3s2)CC1)N1CCCCC1	-8	8	0	2	-23	-5	.	.
O=C(OC1CCOC1=O)c1ccc(N2CCCC2)c([N+](=O)[O-])c1 (stereo not given)	20*	2	1	-15	2	0	2	0
Cn1c(=O)[nH]c2c(Cl)nccc21	16*	2	0	-5	17	-3	7	0
COc1ccc(-c2cn(-c3ccc(C)c(Cl)c3)c(=S)[nH]2)cc1OC	41*	0	-1	-17	-30	-8	102*	-2
SMILES	GalR3 antag	NR2E3 ag-1	MsrA inh	NadD inh	NR2E3 ag-2	MsrA act	GalR3 conf	HEK-CNG parental
Nc1c(Cl)cc(-c2csc(NC(CO)c3nc4ccccc4n3CCOCCO)n2)cc1Cl (stereo not given)	64*	4	1	7	-1	-1	8	0
O=c1[nH]c2c(oc3ccccc32)c(=O)n1Cc1ccccc1	-12	.	0	-7	-11	-1	.	.
CCOc1ccc(-n2c(SCc3ccc([N+](=O)[O-])cc3)nnc2-c2ccccc2)cc1	70*	1	0	13	-13	-3	72*	1.3*
CCCN1C(=O)/C(=C/c2ccc(OCc3ccc(C(=O)O)cc3)c(OC)c2)NC1=S	-1	-2	0	4	-15	0	.	.
COc1ccc(OC)c(S(=O)(=O)N2CCCCC2C(=O)N2CCN(c3ccccn3)CC2)c1 (stereo not given)	14*	2	1	0	-26	-2	4	0
CCOC(=O)c1ccc(NC(=O)Nc2nncs2)cc1	14*	.	0	-3	-36	-2	20*	1.4*
CCc1nn2c(=O)cc(COc3ccc(/C=C4\C(=N)N5N=C(CC(C)C)SC5=NC4=O)cc3)nc2s1	.	2	.	.	.	.	.	.
O=C(c1ccc(CNS(=O)(=O)c2ccccc2)cc1)N1CCN(Cc2ccccc2)CC1	21*	3	0	-4	12	-2	10	0
OC1(c2cccs2)CN(c2ccc(Br)cc2)C2=[N+]1CCCS2 (stereo not given)	-9	-2	-1	-7	-3	-4	.	.
COc1ccccc1NC(=S)NC(=O)c1c(-c2ccccc2Cl)noc1C	15*	-1	0	-6	1	-4	6	0
O=C(Nc1ccccc1)Nc1cc([N+](=O)[O-])ccc1F	21*	-1	0	-6	-33	-4	-3	-1
COC(=O)C(C(=O)OC)C1CCCCC1NS(=O)(=O)c1ccc(C)cc1 (stereo not given)	-4	.	0	.	.	.	.	.
CCn1ncc(C2=NOC(C(=O)NCc3ccccc3)C2)c1C (stereo not given)	16*	0	0	-5	-14	0	25*	1
Cc1ccc(CN2C(=O)CCC2C(=O)NCCCN2CCC(C)CC2)cc1 (stereo not given)	.	.	1	1	13	-2	10	0
